Data reported in publication PMC10993133 (iScience, 2024).

Experiments:
Type in all cases: cell-based, human
[1] = tested on: MDAMB231 cells; test: ROS generation; settings: MDAMB231, 1 µM, 24 hrs, CM-H2DCFDA, n=4
Procedure, shortened: (§1)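 MCF7 or MDAMB231 cells were treated 24 hrs with Dox or encapsulated test compound. Cells were scraped, pelleted and washed twice in chilled PBS, then loaded with CM-H2DCFDA (5 µM) in PBS for 20 min in the dark at 37°C. After washing, cells were lysed in PBS with 1% Tween 20. DCF fluorescence was read at ex 480/em 530 nm. Means ± S.E., n=4, versus vehicle control.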

[2] = tested on: MCF7 cells; test: Mitochondrial membrane potential; settings: MCF7, 1 µM, 30 hrs, JC-1, n=4
Procedure, shortened: (§2)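 MCF7 and MDAMB231 cells in DMEM with 10% FCS were treated 30 hrs with Dox or encapsulated test compound, then harvested. They were incubated with shaking in JC-1 (2.5 µg/mL) in PBS at 37°C for 30–35 min. Cells were washed three times for 5 min in cold PBS and resuspended. ΔΨM was taken as the 590/530 nm fluorescence ratio. Means ± S.E., n=4.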

[3] = tested on: MDAMB231 cells; test: Mitochondrial membrane potential; settings: MDAMB231, 1 µM, 30 hrs, JC-1, n=4
Procedure, shortened: as §2

[4] = tested on: MCF7 cells; test: DNA fragmentation assay; settings: MCF7, 30 hrs exposure, agarose gel
Procedure, shortened: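 MCF7 cells were seeded at 1 × 10^6 per well and exposed 30 hrs. They were lysed at RT in 0.5% Triton X-100, 15 mM EDTA, 20 mM Tris HCl. DNA was extracted with phenol/chloroform/isoamyl alcohol (25:24:1), then treated 1 hr with RNase (0.1 mg/mL) and proteinase K (1 mg/mL). It was precipitated overnight at −20°C with sodium acetate/ethanol, run on 2% agarose and stained with ethidium bromide.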

[5] = tested on: MCF7 cells; test: ROS generation; settings: MCF7, 1 µM, 24 hrs, CM-H2DCFDA, n=4
Procedure, shortened: as §1

COc1cccc2c1C(=O)c1c(O)c3c(c(O)c1C2=O)C[C@@](O)(C(=O)CO)C[C@@H]3O[C@H]1C[C@H](N)[C@H](O)[C@H](C)O1 [Dox, doxorubicin]
increase of intracellular ROS levels [1]: comparable | mitochondrial membrane potential (ΔΨM) [2]: loss of mitochondrial membrane potential | mitochondrial membrane potential (ΔΨM) [3]: loss of mitochondrial membrane potential | DNA damage (DNA laddering) [4]: resulted in DNA damage | increase of intracellular ROS levels [5]: comparable
